In brackets after ≈: the same amount, converted by molar mass. Activity calls are given as the source filed them. No cut-off for these calls is given here.
Assays:
[1] = target: T1, Transient receptor potential cation channel subfamily A member 1 (Rattus norvegicus, UniProt Q6RI86); assay: Inhibition of full length rat TRPA1 at a holding potential of 15 mV measured after 1 min by PatchXpress electrophysiology assay
Summary of the method: (§1)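 Medium-throughput PatchXpress electrophysiology on HEK293-T-rex cells expressing TRPA1 (human line; selected compounds also run in a rat TRPA1 line).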

[2] = target: T2, Transient receptor potential cation channel subfamily A member 1 (Homo sapiens, UniProt O75762); assay: Inhibition of full length human TRPA1 at a holding potential of 15 mV measured after 1 min by PatchXpress electrophysiology assay; summary of the method: as §1
T2 sequence (O75762 whole entry): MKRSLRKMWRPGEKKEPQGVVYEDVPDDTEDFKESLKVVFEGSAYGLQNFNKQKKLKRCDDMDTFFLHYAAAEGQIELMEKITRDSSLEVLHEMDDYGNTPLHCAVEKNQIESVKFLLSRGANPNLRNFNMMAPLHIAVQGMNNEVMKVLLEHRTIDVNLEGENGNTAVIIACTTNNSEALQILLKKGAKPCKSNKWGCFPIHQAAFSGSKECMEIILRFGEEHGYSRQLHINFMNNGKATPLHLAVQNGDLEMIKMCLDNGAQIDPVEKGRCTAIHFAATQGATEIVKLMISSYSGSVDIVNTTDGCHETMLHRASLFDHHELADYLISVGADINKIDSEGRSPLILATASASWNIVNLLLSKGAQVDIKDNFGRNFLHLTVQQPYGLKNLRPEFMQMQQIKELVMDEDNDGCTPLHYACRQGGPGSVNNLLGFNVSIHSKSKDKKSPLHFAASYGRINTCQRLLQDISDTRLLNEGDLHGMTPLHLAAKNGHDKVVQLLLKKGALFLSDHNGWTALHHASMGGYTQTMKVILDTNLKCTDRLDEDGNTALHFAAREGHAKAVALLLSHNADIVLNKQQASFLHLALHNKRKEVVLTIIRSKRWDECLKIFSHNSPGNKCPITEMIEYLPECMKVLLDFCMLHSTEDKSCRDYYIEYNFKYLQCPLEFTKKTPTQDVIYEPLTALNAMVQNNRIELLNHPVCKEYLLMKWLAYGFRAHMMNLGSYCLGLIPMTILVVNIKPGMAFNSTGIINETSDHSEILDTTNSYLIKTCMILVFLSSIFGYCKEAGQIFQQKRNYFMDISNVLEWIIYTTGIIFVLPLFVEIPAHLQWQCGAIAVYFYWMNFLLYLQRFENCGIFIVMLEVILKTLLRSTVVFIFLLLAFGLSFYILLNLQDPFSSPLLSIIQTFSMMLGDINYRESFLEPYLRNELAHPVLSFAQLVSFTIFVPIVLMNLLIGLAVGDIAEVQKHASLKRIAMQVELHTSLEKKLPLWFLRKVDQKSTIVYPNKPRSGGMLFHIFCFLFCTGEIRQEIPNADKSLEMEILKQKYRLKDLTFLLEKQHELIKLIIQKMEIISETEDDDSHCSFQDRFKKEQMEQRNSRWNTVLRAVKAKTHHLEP

[3] = target: Voltage-gated potassium channel, KQT; KCNQ2(Kv7.2)/KCNQ3(Kv7.3) (Homo sapiens, UniProt O43525+O43526); assay: Activation of KCNQ2/3 (unknown origin); format: protein-complex assay
MDCKII-LE = assay: Permeability in RRCK cells expressing MDR1; details: dog
[4] = target: T2, Transient receptor potential cation channel subfamily A member 1; assay: Antagonist activity at human TRPA1 by calcium flux based FLIPR assay
Summary of the method: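 High-throughput antagonist-mode FLIPR Ca2+ imaging screen of the internal library in 384-well format; hits confirmed by single-rig electrophysiology.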

[5] = Aqueous solubility of the compound by kinetic miniaturized shakeflask method; format: physicochemical; details: buffer
Summary of the method: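 Kinetic miniaturized shake-flask method, starting from a DMSO stock solution.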

MDR1 [6] = assay: Permeability across basolateral to apical side in RRCK cells expressing MDR1; format: ADME, cell-based, Canis lupus familiaris, MDCKII-LE; details: dog, MDCK-MDR1; read-out: permeability
Rattus norvegicus [7] = assay: Suppression of cinnamaldehyde-induced flare response in Sprague-Dawley rat at 10 to 100 mg/kg administered systemically measured after 75 mins by recording blood flow for 30 mins by laser Doppler sonography method; format: functional, organism-based
Summary of the method: (§2)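 Rats dosed orally at 10, 30 and 100 mg/kg, with mean systemic concentrations measured. Flare is induced by cinnamaldehyde and blood flow read by laser Doppler sonography, compared against vehicle and a TRPV1 antagonist given as a mechanistic comparator.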

[8] = target: Sodium channel protein type 5 subunit alpha (Homo sapiens, UniProt Q14524); assay: Inhibition of Nav1.5 (unknown origin)
Chain of Sodium channel protein type 5 subunit alpha (Q14524 whole entry): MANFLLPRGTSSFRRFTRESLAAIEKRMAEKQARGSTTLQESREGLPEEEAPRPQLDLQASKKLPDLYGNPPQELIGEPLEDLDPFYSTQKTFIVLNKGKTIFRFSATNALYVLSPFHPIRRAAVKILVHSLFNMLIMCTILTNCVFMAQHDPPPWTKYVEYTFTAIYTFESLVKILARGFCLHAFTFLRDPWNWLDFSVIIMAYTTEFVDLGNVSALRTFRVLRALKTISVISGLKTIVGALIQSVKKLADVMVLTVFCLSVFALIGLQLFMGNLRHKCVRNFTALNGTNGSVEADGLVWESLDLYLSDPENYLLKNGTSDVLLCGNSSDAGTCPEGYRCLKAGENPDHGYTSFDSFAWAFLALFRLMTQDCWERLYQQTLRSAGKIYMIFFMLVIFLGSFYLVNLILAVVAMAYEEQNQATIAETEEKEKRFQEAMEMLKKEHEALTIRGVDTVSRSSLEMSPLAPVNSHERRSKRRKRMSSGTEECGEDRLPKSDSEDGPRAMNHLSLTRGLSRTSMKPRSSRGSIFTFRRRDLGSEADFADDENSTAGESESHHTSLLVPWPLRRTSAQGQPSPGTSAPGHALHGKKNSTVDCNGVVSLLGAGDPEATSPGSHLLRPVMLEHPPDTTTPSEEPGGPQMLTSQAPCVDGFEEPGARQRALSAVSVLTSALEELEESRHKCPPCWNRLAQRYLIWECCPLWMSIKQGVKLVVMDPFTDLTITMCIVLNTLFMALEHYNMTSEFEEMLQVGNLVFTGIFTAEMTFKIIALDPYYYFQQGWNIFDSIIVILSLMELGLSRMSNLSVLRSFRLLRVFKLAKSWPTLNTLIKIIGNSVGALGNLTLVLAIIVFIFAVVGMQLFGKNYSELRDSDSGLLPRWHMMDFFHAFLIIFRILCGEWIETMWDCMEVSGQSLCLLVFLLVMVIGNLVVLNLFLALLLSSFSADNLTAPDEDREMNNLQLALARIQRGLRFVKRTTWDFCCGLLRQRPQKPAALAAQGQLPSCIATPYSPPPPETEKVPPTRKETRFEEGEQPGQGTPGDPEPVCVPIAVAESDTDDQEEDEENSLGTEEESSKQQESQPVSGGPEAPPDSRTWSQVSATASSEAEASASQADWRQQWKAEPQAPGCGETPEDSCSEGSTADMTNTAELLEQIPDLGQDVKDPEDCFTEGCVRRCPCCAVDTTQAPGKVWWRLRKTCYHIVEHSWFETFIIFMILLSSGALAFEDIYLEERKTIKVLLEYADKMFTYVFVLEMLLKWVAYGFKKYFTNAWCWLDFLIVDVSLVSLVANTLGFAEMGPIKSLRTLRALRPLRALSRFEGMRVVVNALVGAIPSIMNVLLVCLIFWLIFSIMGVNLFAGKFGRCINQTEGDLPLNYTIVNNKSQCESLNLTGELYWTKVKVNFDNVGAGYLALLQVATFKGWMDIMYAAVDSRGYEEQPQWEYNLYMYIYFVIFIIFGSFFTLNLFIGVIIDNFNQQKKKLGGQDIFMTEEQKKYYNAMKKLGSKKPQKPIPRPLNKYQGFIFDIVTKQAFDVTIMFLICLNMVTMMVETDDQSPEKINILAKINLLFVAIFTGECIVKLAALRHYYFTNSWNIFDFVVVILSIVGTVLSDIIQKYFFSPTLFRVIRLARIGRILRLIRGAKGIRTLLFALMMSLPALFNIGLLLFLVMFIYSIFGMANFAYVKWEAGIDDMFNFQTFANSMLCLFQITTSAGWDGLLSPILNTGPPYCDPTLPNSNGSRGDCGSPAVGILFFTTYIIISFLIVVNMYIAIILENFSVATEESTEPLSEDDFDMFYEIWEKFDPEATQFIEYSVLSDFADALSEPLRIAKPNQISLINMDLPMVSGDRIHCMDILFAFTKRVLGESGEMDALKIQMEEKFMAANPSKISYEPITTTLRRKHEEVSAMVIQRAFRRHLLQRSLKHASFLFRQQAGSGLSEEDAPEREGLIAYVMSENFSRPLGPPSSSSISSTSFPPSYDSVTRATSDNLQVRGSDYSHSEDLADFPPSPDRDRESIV

Blood = assay: Drug level in Sprague-Dawley rat blood at 10 to 100 mg/kg, po; format: ADME, organism-based; details: in vivo, read-out: Drug uptake; summary of the method: as §2
[9] = target: Sodium channel protein type 9 subunit alpha (Homo sapiens, UniProt Q15858); assay: Inhibition of Nav1.7 (unknown origin)
[10] = Intrinsic clearance in human liver microsomes; format: ADME, microsome; details: read-out: CLH
[11] = target: T1, Transient receptor potential cation channel subfamily A member 1; assay: Inhibition of rat TRPA1 at a holding potential of 15 mV measured after 1 min by whole-cell manual patch clamp electrophysiology assay
[12] = target: T3, Potassium voltage-gated channel subfamily KQT member 1 (Homo sapiens, UniProt P51787); assay: Inhibition of KCNQ1 (unknown origin)
T3 sequence (P51787 whole entry): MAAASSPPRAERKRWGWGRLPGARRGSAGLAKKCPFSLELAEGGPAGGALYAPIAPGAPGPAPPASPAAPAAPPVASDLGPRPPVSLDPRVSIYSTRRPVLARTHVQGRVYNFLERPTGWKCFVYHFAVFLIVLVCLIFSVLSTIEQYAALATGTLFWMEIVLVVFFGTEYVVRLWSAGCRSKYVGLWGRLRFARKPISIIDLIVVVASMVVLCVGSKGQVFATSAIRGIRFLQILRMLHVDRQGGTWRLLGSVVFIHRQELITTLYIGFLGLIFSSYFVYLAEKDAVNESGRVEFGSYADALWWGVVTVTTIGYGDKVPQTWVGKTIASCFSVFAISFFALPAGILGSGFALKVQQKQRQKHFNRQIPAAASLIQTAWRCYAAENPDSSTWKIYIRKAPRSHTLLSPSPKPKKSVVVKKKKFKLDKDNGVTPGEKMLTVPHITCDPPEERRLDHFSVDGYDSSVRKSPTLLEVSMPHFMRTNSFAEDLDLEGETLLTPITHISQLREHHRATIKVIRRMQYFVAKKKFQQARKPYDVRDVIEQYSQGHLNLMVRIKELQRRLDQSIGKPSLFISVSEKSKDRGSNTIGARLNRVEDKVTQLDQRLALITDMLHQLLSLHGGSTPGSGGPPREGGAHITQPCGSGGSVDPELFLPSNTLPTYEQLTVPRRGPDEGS

[13] = target: Transient receptor potential cation channel subfamily V member 1 (Homo sapiens, UniProt Q8NER1); assay: Inhibition of TRPV1 (unknown origin)
Chain of Transient receptor potential cation channel subfamily V member 1 (Q8NER1 whole entry): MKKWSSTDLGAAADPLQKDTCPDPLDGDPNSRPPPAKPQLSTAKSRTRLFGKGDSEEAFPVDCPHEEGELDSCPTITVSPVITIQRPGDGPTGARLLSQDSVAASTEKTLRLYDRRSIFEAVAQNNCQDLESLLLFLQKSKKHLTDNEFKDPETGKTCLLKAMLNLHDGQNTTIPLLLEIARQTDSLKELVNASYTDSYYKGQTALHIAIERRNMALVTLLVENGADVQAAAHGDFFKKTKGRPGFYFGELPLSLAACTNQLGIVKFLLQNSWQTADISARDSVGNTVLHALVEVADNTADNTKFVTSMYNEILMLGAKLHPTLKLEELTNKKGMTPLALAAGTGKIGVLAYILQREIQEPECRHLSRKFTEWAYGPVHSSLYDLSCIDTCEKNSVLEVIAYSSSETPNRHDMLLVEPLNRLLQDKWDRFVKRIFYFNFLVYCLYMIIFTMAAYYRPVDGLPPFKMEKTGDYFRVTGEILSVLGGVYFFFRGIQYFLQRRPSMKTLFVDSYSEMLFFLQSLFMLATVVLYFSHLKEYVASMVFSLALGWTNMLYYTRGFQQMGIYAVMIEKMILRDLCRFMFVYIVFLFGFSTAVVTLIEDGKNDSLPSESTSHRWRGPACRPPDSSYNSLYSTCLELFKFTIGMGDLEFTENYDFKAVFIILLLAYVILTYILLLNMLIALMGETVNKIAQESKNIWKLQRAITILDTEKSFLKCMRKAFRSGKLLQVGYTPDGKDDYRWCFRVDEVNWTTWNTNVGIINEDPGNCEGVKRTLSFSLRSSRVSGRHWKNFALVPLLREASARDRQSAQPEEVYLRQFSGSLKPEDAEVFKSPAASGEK

MDR1 [14] = assay: Permeability across apical to basolateral side in RRCK cells expressing MDR1; format: ADME, cell-based, Canis lupus familiaris, MDCKII-LE; details: dog, MDCK-MDR1; read-out: permeability
[15] = Intrinsic clearance in rat liver microsomes; format: ADME, microsome; details: read-out: CLH
[16] = target: Voltage-gated inwardly rectifying potassium channel KCNH2 (Homo sapiens, UniProt Q12809)
Rattus norvegicus [17] = assay: Anti-inflammatory activity in po dosed Sprague-Dawley rat assessed as reduction in flinching dosed 2 hrs prior to subcutaneous administration of AITC in right hand paw measured for 30 mins; format: functional
Summary of the method: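 Oral dosing in rats; AITC then given subcutaneously into the right hind paw. Paw flinching is scored, and the minimum effective dose is taken as the lowest dose giving a significant reduction.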

[18] = Inhibition of full length opossum TRPA1 hS5 chimera at a holding potential of 15 mV measured after 1 min by PatchXpress electrophysiology assay; parameters: species or system Monodelphis domestica
[19] = Drug level in Sprague-Dawley rat skin epidermal layer; format: ADME, Skin epidermis; details: in vivo
Summary of the method: (§3)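 Skin flux study after topical administration. Skin permeability is given in cm/h, and compound concentrations are measured separately in the epidermal and dermal layers, expressed as μg/g.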

Rattus norvegicus [20] = assay: Suppression of cinnamaldehyde-induced flare response in Sprague-Dawley rat at 50 mg/ml administered topically measured after 60 mins by recording blood flow for 30 mins by laser Doppler sonography method; format: functional
Summary of the method: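 Compound formulated in vehicle, applied topically to rat skin at 50 mg/mL and left for a set time. Then 20% v/v cinnamaldehyde in the same vehicle is applied at that site, and local blood flow is measured by laser Doppler sonography. Free plasma concentrations are also determined.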

[21] = target: T2, Transient receptor potential cation channel subfamily A member 1; assay: Inhibition of full length human TRPA1 oS5 chimera at a holding potential of 15 mV measured after 1 min by PatchXpress electrophysiology assay
[22] = Drug level in Sprague-Dawley rat skin dermal layer; format: ADME, Dermis; details: in vivo; summary of the method: as §3
[23] = Permeability in Sprague-Dawley rat skin; format: ADME, Zone of skin; details: read-out: permeability (converted); summary of the method: as §3
[24] = Unbound fraction in Sprague-Dawley rat plasma
[25] = Inhibition of full length opossum TRPA1 at a holding potential of 15 mV measured after 1 min by PatchXpress electrophysiology assay; parameters: species or system Monodelphis domestica
[26] = target: Transient receptor potential cation channel subfamily A member 1 (Rattus norvegicus) (UniProt Q6RI86); details: 1 uM
Chain of Transient receptor potential cation channel subfamily A member 1 (Rattus norvegicus) (Q6RI86 whole entry): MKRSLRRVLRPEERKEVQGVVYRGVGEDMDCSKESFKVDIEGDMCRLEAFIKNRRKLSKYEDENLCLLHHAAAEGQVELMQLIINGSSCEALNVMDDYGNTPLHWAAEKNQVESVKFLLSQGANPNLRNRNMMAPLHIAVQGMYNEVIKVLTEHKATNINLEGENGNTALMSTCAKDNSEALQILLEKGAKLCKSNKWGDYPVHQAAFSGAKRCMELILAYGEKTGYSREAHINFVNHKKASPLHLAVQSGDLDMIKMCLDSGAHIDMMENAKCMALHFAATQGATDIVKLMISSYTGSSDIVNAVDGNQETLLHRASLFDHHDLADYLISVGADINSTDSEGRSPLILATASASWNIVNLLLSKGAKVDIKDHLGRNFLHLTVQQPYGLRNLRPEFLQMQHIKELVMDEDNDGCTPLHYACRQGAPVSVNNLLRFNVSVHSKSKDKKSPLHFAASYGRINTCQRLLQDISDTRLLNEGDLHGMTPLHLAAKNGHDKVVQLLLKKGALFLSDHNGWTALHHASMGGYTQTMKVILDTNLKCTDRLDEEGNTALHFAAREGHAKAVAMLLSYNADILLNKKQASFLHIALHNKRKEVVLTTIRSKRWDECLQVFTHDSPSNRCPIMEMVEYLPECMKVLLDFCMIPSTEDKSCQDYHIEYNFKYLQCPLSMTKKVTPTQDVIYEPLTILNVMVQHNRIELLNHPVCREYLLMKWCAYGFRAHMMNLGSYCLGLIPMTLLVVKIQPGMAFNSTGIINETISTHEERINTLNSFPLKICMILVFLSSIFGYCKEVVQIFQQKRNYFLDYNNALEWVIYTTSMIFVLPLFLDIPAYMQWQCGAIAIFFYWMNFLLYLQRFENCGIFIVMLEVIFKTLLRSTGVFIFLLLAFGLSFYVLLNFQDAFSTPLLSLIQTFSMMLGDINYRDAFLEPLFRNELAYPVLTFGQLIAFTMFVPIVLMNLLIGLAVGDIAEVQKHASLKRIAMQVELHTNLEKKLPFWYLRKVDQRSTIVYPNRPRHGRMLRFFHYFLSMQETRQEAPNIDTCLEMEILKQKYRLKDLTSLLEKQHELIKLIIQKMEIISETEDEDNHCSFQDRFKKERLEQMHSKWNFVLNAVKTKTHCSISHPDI

T1 sequence (Q6RI86 whole entry): as above

Row | Compound | IC50 [1] | IC50 [2] | also measured
1 | Fc1ccc(-c2n[nH]c3cc(NC4CCN(CC5CC5)CC4)cnc23)cc1 | 1850 nM | 4630 nM | –
2 | Fc1ccc(Nc2n[nH]c3cc(C(F)(F)F)cnc23)cc1F | 23 nM | 38 nM | –
3 | COCCNC(=O)c1ccc2c(-c3ccc(C#N)cc3)n[nH]c2c1 | 453 nM | 2670 nM | –
4 | Cn1nc(Nc2ccc(Cl)nc2)c2ccc(C(F)(F)F)cc21 | – | > 10000 nM | –
5 | CN(c1ccc(Cl)nc1)c1nn(C)c2cc(C(F)(F)F)ccc12 | – | > 10000 nM | –
6 | Fc1ccc(Nc2n[nH]c3cc(-c4ccc(F)c(F)c4)ccc23)cc1F | – | 3700 nM | –
7 | Clc1ccc(Nc2n[nH]c3ccccc23)cc1 | – | 11700 nM | –
8 | Fc1ccc(Nc2n[nH]c3cc(-c4ccccc4OC(F)(F)F)ccc23)cc1F | – | 1200 nM | –
9 | Fc1ccc(-c2n[nH]c3cc(C(F)(F)F)cnc23)cc1F | 255 nM | 450 nM | –
10 | Fc1ccc(Nc2n[nH]c3cc(Cl)ccc23)cc1F | 49 nM | 111 nM | –
11 | Fc1ccc(Nc2n[nH]c3cc(C(F)(F)F)ncc23)cc1F | – | 645 nM | –

Second part, led by results:

Row | IC50 [1] | IC50 [2] | Compound | also measured
12 | 813 nM | 2540 nM | Fc1ccc(Nc2n[nH]c3cc(OC(F)(F)F)cnc23)nc1 | –
13 | 128 nM | 134 nM | Fc1ccc(-c2n[nH]c3cc(OC(F)(F)F)cnc23)cc1F | –
14 | – | > 10000 nM | FC(F)(F)c1ccc2c(Nc3ccc(C(F)(F)F)nc3)n[nH]c2c1 | –
15 | 246 nM | 686 nM | N#Cc1ccc(-c2n[nH]c3cc(OC(F)(F)F)ccc23)cc1 | EC50 [3]: > 30000 nM; Papp (MDCKII-LE): < 0.1 ×10⁻⁶ cm/s; IC50 [4]: > 10000 nM; solubility kinetic [5]: 4.8 µg/mL (≈ 15.8 µM); Papp B→A (MDR1 [6]): 8 ×10⁻⁶ cm/s; Activity (Rattus norvegicus [7]): Active; IC50 [8]: 17300 nM; concentration (Blood): 11 to 52 nM; IC50 [9]: 17700 nM; microsomal CLint [10]: < 8 µL/min/mg; IC50 [11]: 195 nM; IC50 [12]: > 3000 nM; IC50 [13]: > 30000 nM; Papp A→B (MDR1 [14]): 4 ×10⁻⁶ cm/s; microsomal CLint [15]: 58 µL/min/mg; IC50 [16]: > 30000 nM; Activity (Rattus norvegicus [17]): Dose-dependent effect; minimal effective dose (Rattus norvegicus [17]; read-out: MED): 100 mg/kg
16 | – | 550 nM | FC(F)(F)c1ccc2c(Nc3ccc(Cl)nc3)n[nH]c2c1 | EC50 [3]: 37 nM; IC50 [4]: 2500 nM; IC50 [8]: 8520 nM; IC50 [12]: 2600 nM; IC50 [13]: > 30000 nM; IC50 [16]: > 100000 nM
17 | 329 nM | 2100 nM | Fc1ccc(-c2n[nH]c3cc(C(F)(F)F)ccc23)cc1F | –
18 | 11 nM | 20 nM | Fc1ccc(Nc2n[nH]c3cc(OC(F)(F)F)cnc23)cc1F | IC50 [4]: 330 nM; IC50 [18]: 132 nM; Drug uptake [19]: 304 µg/g; solubility kinetic [5]: 1.6 µg/mL (≈ 4.85 µM); Activity (Rattus norvegicus [20]): Active; Papp B→A (MDR1 [6]): 7 ×10⁻⁶ cm/s; IC50 [8]: 18200 nM; IC50 [9]: 8700 nM; microsomal CLint [10]: 73 µL/min/mg; IC50 [21]: 16000 nM; IC50 [11]: 11 nM; Drug uptake [22]: 20 µg/g; Papp [23]: 0.00333 ×10⁻⁶ cm/s; IC50 [13]: > 30000 nM; Drug uptake(free) [24]: 7 to 59 nM; Papp A→B (MDR1 [14]): 2 ×10⁻⁶ cm/s; microsomal CLint [15]: 99 µL/min/mg; IC50 [25]: > 30000 nM
19 | 271 nM | 1180 nM | N#Cc1ccc(-c2n[nH]c3cc(OC(F)(F)F)ccc23)cn1 | –
20 | 80 nM | 74 nM | N#Cc1ccc(-c2n[nH]c3cc(OC(F)(F)F)ccc23)s1 | –
21 | 216 nM | 257 nM | Fc1ccc(-c2n[nH]c3cc(OC(F)(F)F)cnc23)cc1 | –
22 | 8 nM | 91 nM | Fc1ccc2[nH]c(-c3n[nH]c4cc(OC(F)(F)F)cnc34)cc2c1 | –
23 | – | > 10000 nM | CN(c1ccc(Cl)nc1)c1n[nH]c2cc(C(F)(F)F)ccc12 | –
24 | 9 nM | 42 nM | FC(F)(F)c1ccc2c(Nc3ccc(Cl)cc3)n[nH]c2c1 | –
25 | 116 nM | 748 nM | Fc1ccc2[nH]c(-c3n[nH]c4cc(OC(F)(F)F)ccc34)cc2c1 | –
26 | 9 nM | 53 nM | Fc1ccc(Nc2n[nH]c3cc(C(F)(F)F)ccc23)cc1F | –
27 | < 100 nM | 131 nM | Fc1ccc(Nc2n[nH]c3cc(OC(F)(F)F)ccc23)cc1F | inhibition [26]: 96%

Source: ChEMBL document CHEMBL4033760, “Discovery of a Series of Indazole TRPA1 Antagonists” (ACS Med Chem Lett, 2017)
